Among the data in ChEMBL document CHEMBL4406852, “Combating fluconazole-resistant fungi with novel β-azole-phenylacetone derivatives” (Eur J Med Chem, 2019) are MIC values, retold here.

Holding throughout (format): functional
In experiment [1] the test system is Candida albicans. In words: Antifungal activity against fluconazole-resistant Candida albicans CaR assessed as reduction in fungal growth incubated for 24 hrs by serial dilution method. The method in brief: (§1)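 Fluconazole-resistant C. albicans clinical isolates (17# and CaR from AIDS patients; 632, 901, 904 from clinic) tested by CLSI broth dilution MIC in RPMI 1640 buffered to pH 7.0 with MOPS. Compounds dissolved in DMSO, serially diluted to final 0.03–16 or 0.125–64 μg/mL; inoculum 1–5 × 10^3 CFU/mL; 35 °C, 24 h. MIC = lowest concentration inhibiting visible growth; fluconazole and itraconazole as controls.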

Experiment [2] relates to Candida albicans. Description: Antifungal activity against Candida albicans SC5314 assessed as reduction in fungal growth incubated for 24 hrs by serial dilution method. As to conditions: SC5314, 24 h. Summed up:
(§2)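 MIC by CLSI broth microdilution in RPMI 1640 buffered to pH 7.0 with MOPS. Compounds dissolved in DMSO and serially diluted to final 0.03–16 or 0.125–64 µg/mL. Inoculum 1–5 × 10^3 CFU/mL. Incubation 35 °C, 24 h. Drug-free growth and fungus-free blank controls. MIC is the lowest concentration preventing visible growth.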

The test system of experiment [3] is Candida albicans. In words: Antifungal activity against Candida albicans GIM 2.194 assessed as reduction in fungal growth incubated for 24 hrs by serial dilution method. The settings on record: GIM 2.194, 24 h. The method in brief: as §2
The subject of a further experiment is Candida tropicalis. Description: Antifungal activity against Candida tropicalis GIM 2.183 assessed as reduction in fungal growth incubated for 24 hrs by serial dilution method. As to conditions: GIM 2.183, 24 h. The method in brief: as §2
In another experiment the test system is Nakaseomyces glabratus. In words: Antifungal activity against Candida glabrata assessed as reduction in fungal growth incubated for 24 hrs by serial dilution method. Summed up: as §2
Another experiment concerns Candida parapsilosis. In words: Antifungal activity against Candida parapsilosis GIM 2.190 assessed as reduction in fungal growth incubated for 24 hrs by serial dilution method. The settings on record: Lodderomyces parapsilosis, GIM 2.190, 24 h. Summed up:
as §2

In experiment [4] the test system is Candida albicans. Description: Antifungal activity against fluconazole-resistant Candida albicans 17 assessed as reduction in fungal growth incubated for 24 hrs by serial dilution method. As to conditions: Candida albicans, 17, 24 h. The method in brief:
as §1

Experiment [5] deals with Candida albicans. In words: Antifungal activity against fluconazole-resistant Candida albicans 632 assessed as reduction in fungal growth incubated for 24 hrs by serial dilution method. As to conditions: Candida albicans, 632, 24 h. The method in brief: as §1
For experiment [6], the system named is Candida albicans. Description: Antifungal activity against fluconazole-resistant Candida albicans 901 assessed as reduction in fungal growth incubated for 24 hrs by serial dilution method. As to conditions: Candida albicans, 901, 24 h. Summed up:
as §1

Experiment [7] has as its system Candida albicans. Description: Antifungal activity against fluconazole-resistant Candida albicans 904 assessed as reduction in fungal growth incubated for 24 hrs by serial dilution method. The settings on record: Candida albicans, 904, 24 h. Summed up:
as §1

Converted amounts (≈) assume the structure as drawn.

Consider `O=C(NC(Cn1ccnc1)C(=O)c1cccc(F)c1)c1ccc(-c2ccccc2)cc1F` (stereo not drawn), for which the MIC was 2 µg/mL (≈ 4.64 µM) in the experiment on Candida albicans [1]; 0.125 µg/mL (≈ 0.29 µM) in the experiment on Candida albicans [2]; 0.5 µg/mL (≈ 1.16 µM) with Candida albicans [3]; 0.5 µg/mL (≈ 1.16 µM) with Candida tropicalis; 2 µg/mL (≈ 4.64 µM) in the experiment with Nakaseomyces glabratus; 0.5 µg/mL (≈ 1.16 µM) in the experiment on Candida parapsilosis. The minimal inhibitory concentration (MIC) in the experiment on Candida albicans [4] is 4 µg/mL (≈ 9.27 µM); in the experiment with Candida albicans [5] it was over 64 µg/mL; with Candida albicans [6], 2 µg/mL (≈ 4.64 µM); with Candida albicans [7], 32 µg/mL (≈ 74.2 µM).
Take `O=C(NC(Cn1ccnc1)C(=O)c1ccccc1)c1ccc(-c2ccccc2F)cc1` (stereo not drawn): the MIC with Candida albicans [2] worked out at 0.5 µg/mL (≈ 1.21 µM); in the experiment on Candida albicans [3], 1 µg/mL (≈ 2.42 µM); in the experiment with Candida tropicalis, 0.25 µg/mL (≈ 0.605 µM); with Nakaseomyces glabratus it was 1 µg/mL (≈ 2.42 µM); with Candida parapsilosis it was 2 µg/mL (≈ 4.84 µM).
As for `O=C(NC(Cn1ccnc1)C(=O)c1cccc(Cl)c1)c1ccc(-c2ccccc2)c(F)c1` (stereo not drawn), the MIC was over 64 µg/mL in the experiment on Candida albicans [1]; 0.06 µg/mL (≈ 0.134 µM) with Candida albicans [2]; 0.125 µg/mL (≈ 0.279 µM) in the experiment on Candida albicans [3]; 0.125 µg/mL (≈ 0.279 µM) in the experiment with Candida tropicalis; 0.25 µg/mL (≈ 0.558 µM) in the experiment on Nakaseomyces glabratus; 0.5 µg/mL (≈ 1.12 µM) in the experiment with Candida parapsilosis. Moreover, the MIC in the experiment with Candida albicans [4] is over 64 µg/mL; in the experiment with Candida albicans [5], 4 µg/mL (≈ 8.93 µM); with Candida albicans [6], 4 µg/mL (≈ 8.93 µM); in the experiment on Candida albicans [7], 4 µg/mL (≈ 8.93 µM).
With `O=C(NC(Cn1ccnc1)C(=O)c1ccccc1)c1ccc(-c2ccccc2)c(Cl)c1` (stereo not drawn), the MIC in the experiment on Candida albicans [2] was over 16 µg/mL; with Candida albicans [3] it was over 16 µg/mL; in the experiment on Candida tropicalis, over 16 µg/mL; in the experiment with Nakaseomyces glabratus, over 64 µg/mL; in the experiment with Candida parapsilosis, over 64 µg/mL.
Take `O=C(NC(Cn1ccnc1)C(=O)c1cccc(F)c1)c1ccc(-c2ccccc2)c(F)c1` (stereo not drawn): the minimal inhibitory concentration (MIC) in the experiment with Candida albicans [1] was over 64 µg/mL; in the experiment with Candida albicans [2] it was 0.125 µg/mL (≈ 0.29 µM); in the experiment with Candida albicans [3], 0.25 µg/mL (≈ 0.579 µM); with Candida tropicalis, 1 µg/mL (≈ 2.32 µM); with Nakaseomyces glabratus it was 2 µg/mL (≈ 4.64 µM); in the experiment with Candida parapsilosis it was 1 µg/mL (≈ 2.32 µM). Besides, the MIC in the experiment on Candida albicans [4] is over 64 µg/mL; in the experiment with Candida albicans [5], 1 µg/mL (≈ 2.32 µM); in the experiment on Candida albicans [6], 0.25 µg/mL (≈ 0.579 µM); with Candida albicans [7], 0.5 µg/mL (≈ 1.16 µM).
As for `Cc1cc(C(=O)NC(Cn2ccnc2)C(=O)c2ccccc2)ccc1-c1ccccc1` (stereo not drawn), the MIC in the experiment on Candida albicans [2] is over 16 µg/mL; in the experiment with Candida albicans [3], over 16 µg/mL; in the experiment with Candida tropicalis, over 16 µg/mL; in the experiment on Nakaseomyces glabratus, over 64 µg/mL; in the experiment on Candida parapsilosis it was over 64 µg/mL.
For `Cc1cc(-c2ccccc2)ccc1C(=O)NC(Cn1ccnc1)C(=O)c1ccccc1` (stereo not drawn), the MIC with Candida albicans [2] is over 16 µg/mL; with Candida albicans [3], over 16 µg/mL; in the experiment with Candida tropicalis it was over 16 µg/mL; with Nakaseomyces glabratus it was over 64 µg/mL; in the experiment on Candida parapsilosis it was over 64 µg/mL.
In the case of `O=C(NC(Cn1ccnc1)C(=O)c1ccc(F)cc1)c1ccc(-c2ccccc2)cc1` (stereo not drawn), the minimal inhibitory concentration (MIC) in the experiment with Candida albicans [1] was over 64 µg/mL; in the experiment on Candida albicans [2], 0.06 µg/mL (≈ 0.145 µM); with Candida albicans [3], 0.25 µg/mL (≈ 0.605 µM); in the experiment on Candida tropicalis, 0.25 µg/mL (≈ 0.605 µM); in the experiment with Nakaseomyces glabratus, 0.5 µg/mL (≈ 1.21 µM); in the experiment on Candida parapsilosis, 0.25 µg/mL (≈ 0.605 µM). Also, the MIC with Candida albicans [4] is over 64 µg/mL; in the experiment with Candida albicans [5] it was 2 µg/mL (≈ 4.84 µM); in the experiment on Candida albicans [6] it was 1 µg/mL (≈ 2.42 µM); with Candida albicans [7], 2 µg/mL (≈ 4.84 µM).
In the case of `O=C(NC(Cn1ccnc1)C(=O)c1ccccc1)c1ccc(-c2ccccc2)cc1F` (stereo not drawn), the MIC in the experiment on Candida albicans [1] amounted to 4 µg/mL (≈ 9.67 µM); in the experiment with Candida albicans [2], 0.125 µg/mL (≈ 0.302 µM); in the experiment on Candida albicans [3] it was 0.25 µg/mL (≈ 0.605 µM); in the experiment with Candida tropicalis, 0.06 µg/mL (≈ 0.145 µM); with Nakaseomyces glabratus, 0.5 µg/mL (≈ 1.21 µM); in the experiment with Candida parapsilosis it was 0.125 µg/mL (≈ 0.302 µM). The minimum inhibitory concentration (MIC) in the experiment on Candida albicans [4] was 2 µg/mL (≈ 4.84 µM); in the experiment on Candida albicans [5], 32 µg/mL (≈ 77.4 µM); in the experiment on Candida albicans [6], over 64 µg/mL; with Candida albicans [7], 8 µg/mL (≈ 19.3 µM).
For the molecule `Cc1cccc(-c2ccc(C(=O)NC(Cn3ccnc3)C(=O)c3ccccc3)cc2)c1` (stereo not drawn), the MIC is over 16 µg/mL in the experiment with Candida albicans [2]; over 16 µg/mL in the experiment on Candida albicans [3]; over 16 µg/mL with Candida tropicalis; over 64 µg/mL with Nakaseomyces glabratus; over 64 µg/mL with Candida parapsilosis.
As to `O=C(NC(Cn1ccnc1)C(=O)c1ccccc1)c1ccc(-c2cccc(F)c2)cc1` (stereo not drawn), the MIC in the experiment on Candida albicans [2] was 0.25 µg/mL (≈ 0.605 µM); in the experiment on Candida albicans [3] it was 0.5 µg/mL (≈ 1.21 µM); with Candida tropicalis, 0.125 µg/mL (≈ 0.302 µM); in the experiment on Nakaseomyces glabratus, over 64 µg/mL; with Candida parapsilosis, 1 µg/mL (≈ 2.42 µM).
Regarding `O=C(NC(Cn1cncn1)C(=O)c1ccccc1)c1ccc(-c2ccccc2)cc1` (stereo not drawn), the minimum inhibitory concentration (MIC) in the experiment on Candida albicans [2] was determined as 0.25 µg/mL (≈ 0.631 µM); with Candida albicans [3] it was 2 µg/mL (≈ 5.04 µM); with Candida tropicalis, 1 µg/mL (≈ 2.52 µM).
